Screening results: PubChem, several laboratories
Rows were chosen to be rich in hits. Some 2.3% of all compounds tested hit in one or more screens of this group.
GPR7 antag = antagonists of human GPR7 (neuropeptides B/W receptor 1). P48145. GPR7-expressing cells, fluorescence antagonist assay. inhibition, % at 4.4 µM. 290,000 tested, 1.1% active; in the data active = inhibition above about 16%, passing the limit was not always enough;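 note: cells stimulated with the agonist NPW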
Target sequence (P48145 whole entry, looked up): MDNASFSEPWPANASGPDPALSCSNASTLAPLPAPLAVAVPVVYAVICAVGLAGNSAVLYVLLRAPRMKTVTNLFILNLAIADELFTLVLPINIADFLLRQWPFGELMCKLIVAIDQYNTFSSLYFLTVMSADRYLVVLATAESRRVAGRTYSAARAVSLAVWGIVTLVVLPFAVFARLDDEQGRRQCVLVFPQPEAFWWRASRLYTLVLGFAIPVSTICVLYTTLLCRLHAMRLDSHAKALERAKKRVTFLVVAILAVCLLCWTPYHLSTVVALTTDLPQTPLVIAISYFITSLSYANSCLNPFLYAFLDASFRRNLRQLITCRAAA
core dimer inh = blocks dimerization of HCV core protein. AID 1899. inhibition, % at 5 µM. 300,000 tested, 0.33% active. TR-FRET GST/Flag-core106 dimerization, 1536-well;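 active = inhibition above the mean of all tested compounds plus 3 SD, set per screening campaign, cut at about 45% in these data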
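Assay system: Tagged HCV core106 pair (GST and Flag) | Buffer or medium: KF-containing HEPES buffer, pH 7.45, DTT, CHAPS, BSA | Also added: Eu donor and XL665 acceptor anti-tag antibodies | Dosing: One concentration, 5 µM, in 0.5% DMSO | Timing: 4 h at 22.5 °C | Technique: TR-FRET 671 and 617 nm emission | Repeats: Singlicate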
NS3 helicase inh = HCV NS3 helicase inhibition. AID 1800. NS3 helicase DNA unwinding, Cy5 molecular beacon fluorescence. inhibition, % at 10.9 µM. 290,000 tested, 0.56% active;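 active = inhibition above the mean of all tested compounds plus 3 SD, set per campaign, cut at about 35% in these data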
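Test system: hepatitis C virus NS3 helicase domain fragment enzyme. Also added: annealed dual-labelled DNA beacon duplex, ATP-started. Timing: 60 min unwinding reaction at 25 °C after ATP addition. Technique: Cy5 fluorescence. Measure: % inhibition of unwinding.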
ZTA counter = ZTA (EBV) inhibition in EBNA-1 counter-screen. P03206. ZTA-DNA binding, fluorescence polarization. inhibition, % at 11 µM. 320,000 tested, 0.15% active. AID 2234; in the data active = inhibition above about 33%
EBV gp42 block = blocks Epstein-Barr virus glycoprotein 42 binding | Q1HVG2 | 220,000 tested, 0.42% active | Fluorescence polarization binding assay, mP read-out | AID 1085 | inhibition, % (tested at 21.74 µM); in the data active = inhibition above about 50%
EBNA-1 inh = blocks EBNA-1 binding to DNA | EBNA-1 DNA binding, fluorescence polarization | inhibition, % at 14.8 µM | 300,000 tested, 0.34% active | AID 1950; in the data active = inhibition above about 28%
EBNA-1 inh conf = EBNA-1 (EBV) inhibition, confirmation; 830 tested, 35% active; inhibition, % at 14.8 µM; shares compounds with EBNA-1 inh; Recombinant EBNA-1 DBD, Cy5-DNA fluorescence polarization;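 active = mean inhibition across replicates above a set limit taken from the earlier primary screen, cut at about 28% in these data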
ZTA counter trip = counter-screen for EBNA-1 inhibitors: Epstein-Barr virus ZTA inhibitors, triplicate; shares compounds with EBNA-1 inh; inhibition, % at 11.1 µM; 830 tested, under 10 active; Zta-ZRE DNA binding, Cy5 fluorescence polarization;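 active = mean inhibition over triplicates above a set limit taken from the primary EBNA-1 screen, cut at about 37% in these data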;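 note: purified full length Zta protein with Cy5 labeled ZRE DNA probe; inhibitors lower polarization by freeing the labeled DNA probe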
Zta DNA confirm = EBV ZTA DNA binding inhibition, confirmation | inhibition, % at 11.1 µM | shares compounds with ZTA counter | 320 tested, 30% active | AID 2361 | Zta-ZRE DNA binding, fluorescence polarization;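 active = mean inhibition across triplicate runs above the hit threshold derived for the original primary screen, cut at about 33% in these data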
EBNA1 counter = counter-screen for ZTA inhibitors: EBNA-1 DNA binding inhibition; shares compounds with ZTA counter; inhibition, % at 14.8 µM; 320 tested, under 10 active; fluorescence polarization; call rule not given here
Each line names hits and unclear results; the compound was inactive in the other large screens (follow-up assays come after a bar, where shown).

C=CCn1c(O)c(/C(C)=N/N2CCN(C)CC2)c(=O)[nH]c1=O	none
COc1ccc2[nH]c(C)c(CCNCc3cc(OC)c(OC)c(OC)c3)c2c1	none
O=C(c1ccccc1)N1CCC2(CC1)OCCO2	none
O=c1[nH]c(=O)n(Cc2ccccc2Cl)c(O)c1C=Nc1ccc(F)cc1	none
CSc1ncc(/C=C2/C(=O)NC(=O)N(c3ccc(Cl)cc3)C2=O)cn1	none (no result: core dimer inh, ZTA counter, EBNA-1 inh)
Cn1ncnc2c(=O)n(C)c(=O)nc1-2	ZTA counter 59 (no result: GPR7 antag, NS3 helicase inh, EBV gp42 block) | Zta DNA confirm 72 | EBNA1 counter inactive
Cc1ccc(N=Cc2c(O)n(-c3ccc(C)cc3)c(=O)[nH]c2=O)cc1	none (no result: GPR7 antag, NS3 helicase inh, EBV gp42 block)
CCN(CC)C(=O)c1ccc2c(c1)C1C(Cl)C(Sc3ccccc3[N+](=O)[O-])CC1C(C(=O)O)N2 (configuration not stated)	ZTA counter 54 | Zta DNA confirm 39 | EBNA1 counter inactive
COc1ccc(CCn2c(O)c(C=Nc3ccc(NC(C)=O)cc3)c(=O)[nH]c2=O)cc1OC	ZTA counter 60 | Zta DNA confirm 47 | EBNA1 counter 38
C=CCn1c(O)c(C=Nc2ccc(N(CC)CC)cc2)c(=O)[nH]c1=O	ZTA counter 45 | Zta DNA confirm inactive | EBNA1 counter inactive
Cc1nn(Cc2ccccc2)c(Cl)c1C(=O)OCC(=O)Nc1cccc2ccccc12	EBNA-1 inh 61 | EBNA-1 inh conf inactive | ZTA counter trip inactive
Cc1cc(/C=C2\C(=O)NC(=O)N(c3ccccc3F)C2=O)c(C)n1-c1cc(C(=O)O)cc(C(=O)O)c1	ZTA counter 33 (no result: EBV gp42 block) | Zta DNA confirm 60 | EBNA1 counter inactive
Cc1cc(/C=C2\C(=O)NC(=O)N(c3ccc(F)cc3)C2=O)c(C)n1-c1cccc(C(=O)O)c1	none
CCN(CC)c1ccc(N=Cc2c(O)n(-c3ccc(OC)cc3)c(=O)[nH]c2=O)cc1	ZTA counter 36, EBV gp42 block 102 | Zta DNA confirm inactive | EBNA1 counter inactive
